According to ChEMBL document CHEMBL4028809, “Dual-tail approach to discovery of novel carbonic anhydrase IX inhibitors by simultaneously matching the hydrophobic and hydrophilic halves of the active site” (Eur J Med Chem, 2017):
The source made the active and inactive calls. The rule behind the calls is not given here.

How the values were obtained:
MDA-MB-231 [1] = experiment: Cytotoxicity against human MDA-MB-231 cells assessed as cell viability at 100 uM after 72 hrs under normoxic condition by MTT assay; format: functional; details: for viability at 100 µM: MDA-MB-231, 72 h, read-out: Activity
Summary of the method: (§1)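 HT-29 or MDA-MB-231 cells seeded at 5 × 10^4 per well and stabilized 24 h at 37 °C, then exposed to a single 0.1 mM dose for 72 h, in hypoxia (0.5% O2, 5% CO2, balance N2, modular chamber) or normoxia (20% O2, 5% CO2). MTT at 5 mg/mL added for 4 h; formazan dissolved in DMSO; absorbance read at 540 nm.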

HT-29 [2] = experiment: Cytotoxicity against human HT-29 cells assessed as cell viability at 100 uM after 72 hrs under hypoxic condition condition by MTT assay relative to control; format: functional; details: for viability at 100 µM: HT-29, 72 h, read-out: Activity; summary of the method: as §1
MDA-MB-231 [3] = experiment: Cytotoxicity against human MDA-MB-231 cells assessed as cell viability at 100 uM after 72 hrs under hypoxic condition by MTT assay; format: functional; details: for viability at 100 µM: MDA-MB-231, 72 h, read-out: Activity; summary of the method: as §1
HT-29 [4] = experiment: Cytotoxicity against human HT-29 cells assessed as cell viability at 100 uM after 72 hrs under normoxic condition by MTT assay relative to control; format: functional; details: for viability at 100 µM: HT-29, 72 h, read-out: Activity; summary of the method: as §1
Carbonic anhydrase 9 = Carbonic anhydrase 9 (Homo sapiens, UniProt Q16790); experiment: Inhibition of recombinant human carbonic anhydrase 9 using 4-nitrophenylacetate as substrate pretreated for 15 mins prior to test by spectrophotometric method
Carbonic anhydrase 2 = Carbonic anhydrase 2 (Homo sapiens, UniProt P00918); experiment: Inhibition of recombinant human carbonic anhydrase 2 using 4-nitrophenylacetate as substrate pretreated for 15 mins prior to test by spectrophotometric method

Row | SMILES | viability at 100 µM (MDA-MB-231 [1]) | viability at 100 µM (HT-29 [2]) | viability at 100 µM (MDA-MB-231 [3]) | viability at 100 µM (HT-29 [4]) | IC50 (Carbonic anhydrase 9) | IC50 (Carbonic anhydrase 2) | Activity (MDA-MB-231 [1]) | Activity (HT-29 [2]) | Activity (MDA-MB-231 [3]) | Activity (HT-29 [4])
1 | COc1cccc(/C=C/C(=O)N[C@@H]2[C@@H](O)[C@H](O)[C@@H](CO)O[C@H]2NC(=S)Nc2ccc(S(N)(=O)=O)cc2)c1OC | 89 to 99% | 63 to 77% | 69.5 to 79.9% | 73 to 79% | 33 nM | – | – | – | – | –
2 | COc1ccc(/C=C/C(=O)O)cc1 [4-METHOXYCINNAMIC ACID] | – | – | – | – | 850000 nM | 760000 nM | – | – | – | –
3 | COc1ccc(/C=C/C(=O)N[C@H]2[C@H](OC)O[C@H](CO)[C@@H](O)[C@@H]2O)cc1 | – | – | – | – | 20000 nM | – | – | – | – | –
4 | COc1ccc(/C=C/C(=O)N[C@@H]2[C@@H](O)[C@H](O)[C@@H](CO)O[C@H]2NC(=S)Nc2ccc(S(N)(=O)=O)cc2)c(OC)c1 | – | – | – | – | 7 nM | – | inactive | inactive | inactive | inactive
5 | COc1cccc(/C=C/C(=O)N[C@@H]2[C@@H](O)[C@H](O)[C@@H](CO)O[C@H]2NC(=S)Nc2ccc(S(N)(=O)=O)cc2)c1 | 89 to 99% | 63 to 77% | 69.5 to 79.9% | 73 to 79% | 95 nM | – | – | – | – | –
6 | CC(=O)Nc1nnc(S(N)(=O)=O)s1 | – | – | – | – | – | – | inactive | inactive | inactive | inactive
7 | COc1cc(/C=C/C(=O)N[C@@H]2[C@@H](O)[C@H](O)[C@@H](CO)O[C@H]2NC(=S)Nc2ccc(S(N)(=O)=O)cc2)cc(OC)c1OC | 89 to 99% | 63 to 77% | 69.5 to 79.9% | 73 to 79% | 46 nM | – | – | – | – | –
8 | COc1cc(OC)c(OC)cc1/C=C/C(=O)N[C@@H]1[C@@H](O)[C@H](O)[C@@H](CO)O[C@H]1NC(=S)Nc1ccc(S(N)(=O)=O)cc1 | 89 to 99% | 63 to 77% | 69.5 to 79.9% | 73 to 79% | 37 nM | – | – | – | – | –
9 | N[C@@H]1[C@@H](O)[C@H](O)[C@@H](CO)O[C@H]1NC(=S)Nc1ccc(S(N)(=O)=O)cc1 | – | – | – | – | 667 nM | 203 nM | – | – | – | –
10 | COc1ccccc1/C=C/C(=O)N[C@@H]1[C@@H](O)[C@H](O)[C@@H](CO)O[C@H]1NC(=S)Nc1ccc(S(N)(=O)=O)cc1 | 89 to 99% | 63 to 77% | 69.5 to 79.9% | 73 to 79% | 60 nM | – | – | – | – | –
11 | COc1ccc(/C=C/C(=O)N[C@@H]2[C@@H](O)[C@H](O)[C@@H](CO)O[C@H]2NC(=S)Nc2ccc(S(N)(=O)=O)cc2)cc1 | 89 to 99% | 63 to 77% | 69.5 to 79.9% | 73 to 79% | 152 nM | – | – | – | – | –
